Assays:
Type in all cases: cell-based
[1] = tested on: MDA-MB-231 breast cancer cells; assay: MTT cell viability assay, MDA-MB-231; conditions: Homo sapiens; for IC20: MDA-MB-231, read-out: IC20 (20% inhibitory concentration) on MDA-MB-231 cell line
Summary of the method: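 MDA-MB-231 cells (ATCC) grown in RPMI 1640 with 10% FBS, penicillin/streptomycin, 37°C, 5% CO2. Seeded in triplicate at 1.0×10^4 cells/well, then after 24 h exposed to 5.0–50.0 μM test compound (10.0 mM DMSO stock) for 24 h. MTT (5.0 mg/mL) was added for 2 h at 37°C in the dark, formazan dissolved in DMSO, and absorbance read at 579 nm (reference 650 nm). Mean ± SEM, n=3.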

[2] = tested on: MCF-7 breast cancer cells; assay: MTT cell viability assay, MCF-7; conditions: Homo sapiens, MCF7, 24 h, read-out: IC50, Breast adenocarcinoma (MCF-7)
Summary of the method: (§1)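 Cells grown in RPMI 1640 with 10% FBS, penicillin and streptomycin at 37°C, 5% CO2. DMSO stocks were 10.0 mM. Seeded in triplicate at 1.0×10^4 cells/well; after 24 h, dosed 5.0–50.0 μM for 24 h. MTT (5.0 mg/mL) was added for 2 h at 37°C in the dark, formazan dissolved in DMSO, A579 read against 650 nm. IC50 reported as mean ± SEM, n=3. Not assigned if viability stayed above 50% at 50 μM.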

[3] = tested on: RT-112 urinary bladder cancer cells; assay: MTT cell viability assay, RT-112; conditions: Homo sapiens, RT-112, 24 h, read-out: IC50, Bladder carcinoma (RT-112)
Summary of the method: as §1

[4] = tested on: EJ-28 urinary bladder cancer cells; assay: MTT cell viability assay, EJ-28; conditions: Homo sapiens, EJ-28, 24 h, read-out: IC50, Bladder carcinoma (EJ-28)
Summary of the method: as §1

[5] = tested on: PC-3 prostate cancer cells; assay: MTT cell viability assay, PC-3; conditions: Homo sapiens, 24 h, read-out: IC50, Prostate carcinoma (PC-3)
Summary of the method: as §1

[6] = tested on: HSC-4 oral squamous cancer cells; assay: MTT cell viability assay, HSC-4; conditions: Homo sapiens, HSC-4, 24 h, read-out: IC50, Oral squamous carcinoma (HSC-4)
Summary of the method: (§2)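 Cultured in DMEM with 10% FBS, penicillin/streptomycin, 37°C, 5% CO2. Cells plated in triplicate at 1.0×10^4/well. After 24 h, test compound was added at 5.0–50.0 μM (from 10.0 mM DMSO stocks) for 24 h. MTT reduction ran 2 h at 37°C in the dark, formazan was dissolved in DMSO, absorbance 579 nm (reference 650 nm). IC50 given as mean ± SEM (n=3), not assigned when viability remained >50% at 50 μM.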

HepG2 liver cancer cells = assay: MTT cell viability assay, HepG2; conditions: Homo sapiens, HepG2, 24 h, read-out: IC50, Hepatocyte carcinoma (HepG2)
Summary of the method: as §2

[7] = tested on: human mammary epithelial cells (HMECs); assay: MTT cell viability assay, HMEC normal control; conditions: 24 h, read-out: IC50, HMECs (normal cells)
Summary of the method: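 Normal human mammary epithelial cells kept in mammary epithelial growth medium at 37°C, 5% CO2. Test compound was applied for 24 h over 5.0–50.0 μM (10.0 mM DMSO stocks), and viability was measured by MTT: 2 h in the dark at 37°C, DMSO solubilisation, read at 579/650 nm. Mean ± SEM of n=3; no IC50 assigned if viability stayed above 50% at 50 μM.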

Structure (SMILES) | IC20 [1] | IC50 [2] | IC50 [3] | IC50 [4] | IC50 [5] | IC50 [6] | IC50 (HepG2 liver cancer cells) | IC50 [7] | IC50 ([1]; MDA-MB-231, 24 h, read-out: IC50, Breast adenocarcinoma (MDA-MB-231))
C=CCc1cc(OC)c(O)c(OC)c1 [compound 2, 4-Allyl-2,6-dimethoxyphenol] | 48 µM | > 50 µM | > 50 µM | > 50 µM | > 50 µM | > 50 µM | > 50 µM | > 50 µM | –
C=CCc1ccc(OC)cc1 [compound 5, 4-allyl anisole] | 32 µM | > 50 µM | > 50 µM | > 50 µM | > 50 µM | > 50 µM | > 50 µM | > 50 µM | > 50 µM

Reference: PMC5609789 (Drug Design, Development and Therapy, 2017)
